In ChEMBL document CHEMBL1125833, “Anxiolytic properties of certain annelated [1,2,4]triazolo[1,5-c]pyrimidin-5(6H)-ones” (J Med Chem, 1991):
Values joined by “and” are separate entries in the source; they are usually repeats but may differ in a detail not shown here. Equal values may be shown once.

Assays:
[1] = target: GABA-A receptor; anion channel (Rattus norvegicus) (UniProt O09028+P15431+P18506+P18508+P19969+P20236+P23574+P23576+P28471+P28473+P30191+P62813+P63079+P63138+Q91ZM7+Q9ES14); experiment: GABA ratio measured by the IC50 in the absence of GABA compared to the IC50 in the presence of GABA in rats.
Procedure, shortened: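 Modified [3H]flunitrazepam binding in rat forebrain, with IC50 measured with and without GABA. Ratio = IC50 without GABA divided by IC50 with GABA.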

[2] = target: GABA-A receptor; anion channel; experiment: Displacement of [3H]flunitrazepam from GABA-A Benzodiazepine receptors in rat forebrain
[3] = target: GABA-A receptor; anion channel; experiment: Displacement of [3H]flunitrazepam (FNZ) from GABA-A benzodiazepine receptor in rat forebrain
[4] = test system: Rattus norvegicus; experiment: Compound tested for its effect on Nonconflict(VI) operant responding of rats at a dose of 10.0 mg/kg administered perorally.; format: functional; details: route oral
Procedure, shortened: (§1)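 Cook-Davidson conflict procedure in rats given oral doses. Rats lever-press for milk reward with shock (conflict, FR) and without shock (nonconflict, VI). Value is % change in response rate, with significance set at P < 0.05. The minimally effective oral dose is taken as the dose raising conflict responding or lowering VI responding.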

[5] = test system: Rattus norvegicus; experiment: Compound tested for its effect on Nonconflict(VI) operant responding of rats at a dose of 3.0 mg/kg administered perorally.; format: functional; details: route oral; procedure, shortened: as §1
[6] = test system: Rattus norvegicus; experiment: Minimal effective oral dose to cause increase in conflict response in rats after po administration.; format: functional; procedure, shortened: as §1
[7] = species: Rattus norvegicus; experiment: Anxiolytic response measured by antagonism of pentylenetetrazole discriminative stimuli in rats.; format: functional
Procedure, shortened: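 Rats trained to discriminate a subconvulsant dose of pentylenetetrazole (PTZ) from vehicle. Test compound given 30 min before the PTZ dose. Antagonism of the PTZ stimulus is scored as the anxiolytic response. ED50 values by probit analysis, with 95% confidence limits.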

[8] = test system: Rattus norvegicus; experiment: Compound tested for its effect on conflict(FR) operant responding of rats at a dose of 10.0 mg/kg administered perorally.; format: functional; details: route oral; procedure, shortened: as §1
[9] = test system: Rattus norvegicus; experiment: Compound tested for its effect on conflict(FR) operant responding of rats at a dose of 3.0 mg/kg administered perorally.; format: functional; details: route oral; procedure, shortened: as §1
[10] = test system: Rattus norvegicus; experiment: Minimal effective oral dose to cause VI response decrement in rats.; format: functional; procedure, shortened: as §1
[11] = test system: Rattus norvegicus; experiment: Anxiolytic response at 30 mg/Kg measured by antagonism of pentylenetetrazole discriminative stimuli in rats.; format: functional
[12] = test system: Rattus norvegicus; experiment: Compound tested for its effect on conflict (FR) operant responding of rats at a dose of 10.0 mg/Kg administered perorally.; format: functional; procedure, shortened: as §1
[13] = test system: Rattus norvegicus; experiment: Compound tested for its effect on Nonconflict (VI) operant responding of rats at a dose of 3.0 mg/Kg administered perorally.; format: functional; procedure, shortened: as §1
[14] = test system: Rattus norvegicus; experiment: Compound tested for its effect on Nonconflict (VI) operant responding of rats at a dose of 10.0 mg/Kg administered perorally.; format: functional; procedure, shortened: as §1
[15] = test system: Rattus norvegicus; experiment: Compound tested for its effect on Nonconflict (VI) operant responding of rats at a dose of 30.0 mg/Kg administered perorally.; format: functional; procedure, shortened: as §1
[16] = test system: Rattus norvegicus; experiment: Compound tested for its effect on conflict (FR) operant responding of rats at a dose of 3.0 mg/Kg administered perorally.; format: functional; procedure, shortened: as §1
[17] = test system: Rattus norvegicus; experiment: Compound tested for its effect on conflict (FR) operant responding of rats at a dose of 30.0 mg/Kg administered perorally.; format: functional; procedure, shortened: as §1
[18] = test system: Rattus norvegicus; experiment: Compound tested for its effect on conflict(FR) operant responding of rats at a dose of 1.0 mg/kg administered perorally.; format: functional; details: route oral; procedure, shortened: as §1
[19] = test system: Rattus norvegicus; experiment: Compound tested for its effect on Nonconflict(VI) operant responding of rats at a dose of 30.0 mg/kg administered perorally.; format: functional; details: route oral; procedure, shortened: as §1
[20] = test system: Rattus norvegicus; experiment: Compound tested for its effect on conflict(FR) operant responding of rats at a dose of 30.0 mg/kg administered perorally.; format: functional; details: route oral; procedure, shortened: as §1
[21] = test system: Rattus norvegicus; experiment: Compound tested for its effect on Nonconflict(VI) operant responding of rats at a dose of 1.0 mg/kg administered perorally.; format: functional; details: route oral; procedure, shortened: as §1
[22] = test system: Rattus norvegicus; experiment: Interaction with ethanol in Rotarod performance at a dose of 0 mg/Kg in rats.; format: functional
Procedure, shortened: (§2)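 Rotorod test of ethanol interaction in male Wistar (Crl:(WI)BR) rats, 130–160 g. Vehicle or test compound (0, 1, 3, 10 mg/kg) given orally 30 min before ethanol. Graded ethanol doses given ip 30 min before rotorod testing. Ethanol ED50 reported with confidence limits, P < 0.05.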

[23] = test system: Rattus norvegicus; experiment: Minimal effective oral dose to cause ethanol interaction in rats.; format: functional; procedure, shortened: as §2
[24] = test system: Rattus norvegicus; experiment: Compound tested for its effect on Nonconflict (VI) operant responding of rats at a dose of 1.0 mg/Kg administered perorally.; format: functional; procedure, shortened: as §1
[25] = test system: Rattus norvegicus; experiment: Interaction with ethanol in Rotarod performance at a dose of 3 mg/Kg in rats.; format: functional; procedure, shortened: as §2
[26] = test system: Rattus norvegicus; experiment: Interaction with ethanol in Rotarod performance at a dose of 1 mg/Kg in rats.; format: functional; procedure, shortened: as §2
[27] = test system: Rattus norvegicus; experiment: Interaction with ethanol in Rotarod performance at a dose of 10 mg/Kg in rats.; format: functional; procedure, shortened: as §2
[28] = test system: Rattus norvegicus; experiment: Compound tested for its effect on conflict (FR) operant responding of rats at a dose of 1.0 mg/Kg administered perorally.; format: functional; procedure, shortened: as §1
[29] = test system: Rattus norvegicus; experiment: Compound tested for its effect on conflict (FR) operant responding of rats at a dose of 30.0 mg/Kg administered perorally; format: functional; procedure, shortened: as §1

O=C1C2C=Nc3ccccc3C2=NN1c1ccccc1 (stereo not given) [CGS-8216]
GABA ratio [1]: 0.82
IC50 [2]: 0.45 nM

Oc1nc2c(c3nc(-c4cccc(F)c4)nn13)CN(Cc1ccccc1)CC2
IC50 [3]: 2.4 nM
GABA ratio [1]: 1.6

Oc1nc2c(c3nc(-c4ccccc4F)nn13)CN(Cc1cccnc1)CC2
Change in response rate [4]: -21%
Change in response rate [5]: -8%
MED [6]: 10 mg/kg
ED50 [7]: 3.65 mg/kg
IC50 [3]: 0.74 nM
Change in response rate [8]: 322%
GABA ratio [1]: 1.4
Change in response rate [9]: 129%
MED [10]: 10 mg/kg

Oc1nc2c(c3nc(-c4ccccc4F)nn13)CN(Cc1ccncc1)CC2
IC50 [3]: 1.89 nM
GABA ratio [1]: 1.14

Oc1nc2c(c3nc(-c4ccccc4F)nn13)CN(CCc1ccccc1)CC2
IC50 [3]: 28 nM

O=S(=O)(c1cccnc1)N1CCc2nc(O)n3nc(-c4ccccc4F)nc3c2C1
IC50 [3]: 5.34 nM
GABA ratio [1]: 1.3

COC(=O)CN1CCc2nc(O)n3nc(-c4ccccc4F)nc3c2C1
IC50 [3]: 27 nM
GABA ratio [1]: 1.06
inhibition in vivo at 30 mg/kg [11]: 12%

Cc1ccc(S(=O)(=O)N2CCc3nc(O)n4nc(-c5ccccc5F)nc4c3C2)cc1
IC50 [3]: 1.77 nM
GABA ratio [1]: 0.99

CCN1CCc2nc(O)n3nc(-c4ccccc4F)nc3c2C1
IC50 [3]: 150 nM

Oc1nc2c(c3nc(-c4ccccc4F)nn13)CCCCC2
MED [6]: 10 mg/kg
ED50 [7]: 4.4 mg/kg
IC50 [3]: 7.2 nM
Change in response rate [12]: 232%
Change in response rate [13]: 11%
Change in response rate [14]: 53%
Change in response rate [15]: 49%
Change in response rate [16]: 79%
Change in response rate [17]: 236%
MED [10]: 10 mg/kg

CCOC(=O)N1CCc2nc(O)n3nc(-c4ccccc4F)nc3c2C1
IC50 [3]: 12.1 nM
GABA ratio [1]: 1.1

O=C(Cc1ccccc1)N1CCc2nc(O)n3nc(-c4ccccc4F)nc3c2C1
IC50 [3]: 140 nM

Oc1nc2ccc(Cl)cc2c2nc(-c3ccccc3F)nn12
IC50 [3]: 0.5 nM
GABA ratio [1]: 0.79

Oc1nc2c(c3nc(-c4ccccc4F)nn13)CCC2
IC50 [3]: 4.7 nM

Oc1nc2c(c3nc(-c4ccccc4F)nn13)CN(Cc1ccccc1)CC2
Change in response rate [4]: -44%
Change in response rate [5]: -13%
MED [6]: 10 mg/kg
ED50 [7]: 0.66 mg/kg
Change in response rate [18]: 19%
IC50 [3]: 0.44 nM
Change in response rate [8]: 206%
Change in response rate [19]: -52%
GABA ratio [1]: 1.06
Change in response rate [9]: 173%
Change in response rate [20]: 282%
Change in response rate [21]: 0%
MED [10]: 30 mg/kg

Oc1nc2c(c3nc(-c4ccccc4)nn13)CN(Cc1ccccc1)CC2
ED50 [22]: 1320 mg/kg
MED [23]: 1 mg/kg
MED [6]: 3 mg/kg
ED50 [7]: 2.6 mg/kg
IC50 [3]: 2.19 nM
Change in response rate [24]: 0%
Change in response rate [12]: 367%
ED50 [25]: 832 mg/kg
ED50 [26]: 984 mg/kg
GABA ratio [1]: 1.4
Change in response rate [13]: -4%
Change in response rate [14]: 12%
ED50 [27]: 563 mg/kg
Change in response rate [28]: 35%
Change in response rate [16]: 167%

CC(C)N1CCc2nc(O)n3nc(-c4ccccc4F)nc3c2C1
IC50 [3]: 105 nM

Oc1nc2c(c3nc(-c4ccc[nH]4)nn13)CN(Cc1ccccc1)CC2
ED50 [7]: 17.3 mg/kg
IC50 [3]: 7.6 nM
GABA ratio [1]: 1.65

Oc1nc2c(c3nc(-c4ccccc4F)nn13)CCCC2
MED [6]: 30 mg/kg
ED50 [7]: 2.4 mg/kg
IC50 [3]: 1.7 nM
Change in response rate [15]: 1%
Change in response rate [29]: 132%

NC(Cc1ccccc1)C(=O)N1CCc2nc(O)n3nc(-c4ccccc4F)nc3c2C1 (stereo not given)
IC50 [3]: > 100 nM

O=C(Nc1ccccc1)N1CCc2nc(O)n3nc(-c4ccccc4F)nc3c2C1
IC50 [3]: 67 nM

Oc1nc2c(c3nc(-c4ccccc4F)nn13)CNCC2
IC50 [3]: 442 nM

O=C1C2C=Nc3ccccc3C2=NN1c1ccc(Cl)cc1 (stereo not given) [CGS-9896]
MED [23]: 30 mg/kg
MED [6]: 10 mg/kg
ED50 [7]: 2.3 mg/kg

CC1c2nc(O)n3nc(-c4ccccc4F)nc3c2CN1Cc1ccccc1 (stereo not given)
IC50 [3]: > 1000 nM

Oc1nc2c(c3nc(-c4ccccn4)nn13)CN(Cc1ccccc1)CC2
ED50 [7]: 26 mg/kg
IC50 [3]: 20.6 nM
GABA ratio [1]: 1.6

CN1C(=O)CN=C(c2ccccc2)c2cc(Cl)ccc21 [DIAZEPAM]
Change in response rate [4]: 30%
Change in response rate [5]: 4%
MED [23]: 5 mg/kg
MED [6]: 10 mg/kg
ED50 [7]: 1.23 mg/kg
Change in response rate [8]: 425%
Change in response rate [19]: -2%
Change in response rate [9]: 159%
Change in response rate [20]: 257%
MED [10]: 10 mg/kg

O=C(c1ccccc1)N1CCc2nc(O)n3nc(-c4ccccc4F)nc3c2C1
IC50 [3]: 50 nM

Oc1nc2c(c3nc(-c4ccccc4Cl)nn13)CN(Cc1ccccc1)CC2
MED [6]: 3 mg/kg
ED50 [7]: 0.5 mg/kg
IC50 [3]: 1.7 nM
Change in response rate [24]: 1%
GABA ratio [1]: 1.4
Change in response rate [13]: -40%
Change in response rate [28]: 18%
Change in response rate [16]: 58%
MED [10]: 3 mg/kg

Oc1nc2c(c3nc(-c4ccc(F)cc4)nn13)CN(Cc1ccccc1)CC2
Change in response rate [4]: -17%
MED [6]: 30 mg/kg
ED50 [7]: 2.55 mg/kg
IC50 [3]: 5.35 nM
Change in response rate [8]: 30%
Change in response rate [19]: -38%
GABA ratio [1]: 1.7
Change in response rate [20]: 372%
MED [10]: 30 mg/kg

NC(=O)N1CCc2nc(O)n3nc(-c4ccccc4F)nc3c2C1
IC50 [3]: 67 nM
GABA ratio [1]: 0.74

Oc1nc2c(c3nc(-c4ccc(Cl)cc4)nn13)CN(Cc1ccccc1)CC2
ED50 [7]: 6.43 mg/kg
IC50 [3]: 22.4 nM
GABA ratio [1]: 2.45
Change in response rate [14]: 4%
Change in response rate [15]: -45%
Change in response rate [17]: 104% and 188%
MED [10]: 30 mg/kg
